pIC50: −log10 of the molar value. Activity calls are given as the source filed them. The rule behind the calls is not given here.
How the values were obtained:
Plasmodium berghei [1] = test: Antimalarial activity against Plasmodium berghei ANKA infected in C57Bl6 mouse at 160 mg/kg/day, po measured on day 3 to 5 by Thompson test; assay type: functional
Plasmodium berghei [2] = test: Antimalarial activity against sporozoite stage of Plasmodium berghei infected in human Huh7 cells assessed as inhibition of parasite infection pre-incubated for 24 hrs followed by parasite infection measured after 48 hrs by bioluminescence assay; assay type: functional, organism-based; settings: Huh-7
Plasmodium berghei [3] = test: Antimalarial activity against sporozoite stage of Plasmodium berghei infected in human Huh7 cells assessed as remaining parasite infection at 5 uM pre-incubated for 24 hrs followed by parasite infection measured after 48 hrs by bioluminescence assay; settings: Huh-7
Mus musculus = test: Toxicity in Plasmodium berghei ANKA infected C57Bl6 mouse at 160 mg/kg/day, po administered for 3 days measured 2 times a day for 31 days; assay type: organism-based; settings: in vivo, 744 h
[4] = Inhibition of beta hematin formation measured as hemin equivalent after 18 hrs; assay type: physicochemical
Method in brief: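 Hemin (16 mM in DMSO) mixed with compound at 0.125–5 mol equiv to hemin, plus water and 8 M acetate buffer pH 5.2, 25% DMSO final. Incubated 18 h at 37 °C. Pellet washed with DMSO, dissolved in 0.1 M NaOH, absorbance read at 405 nm (corrected at 670 nm) against a hemin calibration.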

Plasmodium falciparum [5] = test: Antimalarial activity against mutidrug resistant Plasmodium falciparum TM91C235 after 48 hrs by [3H]hypoxanthine incorporation assay; assay type: functional, organism-based
Method in brief: (§1)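 P. falciparum D6 (Sierra I/UNC clone), W2 (Indochina I clone), TM91C235 (South-East Asian clone) cultured with compound; growth inhibition by [3H]hypoxanthine incorporation (modified Desjardins/Milhous method). Chloroquine, mefloquine, artemisinin as positive controls. IC50 in nM; technical triplicates, curve fits R2 0.96–1.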

[6] = Half life in human liver microsomes at 1 uM by LC-MS/MS analysis; assay type: ADME
Plasmodium falciparum [7] = test: Antimalarial activity against chloroquine-susceptible Plasmodium falciparum D6 after 48 hrs by [3H]hypoxanthine incorporation assay; assay type: functional, organism-based; method in brief: as §1
[8] = Selectivity index, ratio of IC50 for human HepG2 cells to IC50 for chloroquine susceptible Plasmodium falciparum D6; assay type: toxicity, cell-based; settings: read-out: Ratio IC50
Plasmodium falciparum [9] = test: Antimalarial activity against chloroquine-resistant Plasmodium falciparum W2 after 48 hrs by [3H]hypoxanthine incorporation assay; assay type: functional, organism-based; method in brief: as §1
RAW264.7 = test: Cytotoxicity against mouse RAW264.7 cells; assay type: cell-based
[10] = Half life in mouse liver microsomes at 1 uM by LC-MS/MS analysis; assay type: ADME
HepG2 = test: Cytotoxicity against human HepG2 cells after 48 hrs by MTT assay; assay type: cell-based; settings: HepG2, 48 h
Plasmodium berghei [11] = test: Antimalarial activity against Plasmodium berghei ANKA infected in C57Bl6 mouse assessed as increase in cure rate at 80 mg/kg/day, po administered for day 3 to 5 by Thompson test; assay type: functional, organism-based
Method in brief: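 Modified Thompson test: C57Bl6 female mice inoculated intraperitoneally on day 0 with 1×10^6 P. berghei ANKA-infected erythrocytes; compound suspended in 0.5% hydroxyethylcellulose–0.1% Tween 80, given orally once daily on days 3, 4 and 5 post infection. Parasitemia by Giemsa-stained thin tail-blood smears on days 0, 3, 6, 10, 13, 17, 20, 24, 27, 31. Cure = survival without parasitemia to day 31.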

Plasmodium berghei [12] = test: Antimalarial activity against Plasmodium berghei ANKA infected in C57Bl6 mouse at 80 mg/kg/day, po measured on day 3 to 5 by Thompson test; assay type: functional
[13] = Selectivity index, ratio of IC50 for mouse RAW 264.7 cells to IC50 for chloroquine susceptible Plasmodium falciparum D6; assay type: toxicity; settings: read-out: Ratio IC50
Plasmodium berghei [14] = test: Antimalarial activity against sporozoite stage of Plasmodium […] infected in human HepG2 cells; assay type: functional, organism-based

SMILES	pIC50 (Plasmodium falciparum [5])	pIC50 (Plasmodium falciparum [7])	selectivity ratio [8]	pIC50 (Plasmodium falciparum [9])	pIC50 (HepG2)	also measured
CCN(CC)CCCC(C)Nc1c(F)cnc2cc(Cl)ccc12 (stereo not drawn)						MST (Plasmodium berghei [1]): 16.8 days; pIC50 (Plasmodium berghei [2]): 6.00; % infection at 5 µM (Plasmodium berghei [3]): 35%; Activity (Mus musculus): Non-toxic; IC50 [4]: 1.07 equiv
CC(NCCCNc1ccnc2cc(Cl)ccc12)C12CC3CC(CC(C3)C1)C2 (stereo not drawn)	7.82	8.40	790	7.66		half-life at 1 µM [6]: 16 min; pIC50 (RAW264.7): 5.50; half-life at 1 µM [10]: 11 min
COC(=O)CCC(C)[C@H]1CC[C@H]2[C@@H]3[C@H](OC(C)=O)C[C@@H]4CC5(CC[C@]4(C)[C@H]3C[C@H](OC(C)=O)[C@]12C)OOC1(CCCCC1)OO5 (stereo partly drawn)						pIC50 (Plasmodium berghei [2]): > 6.00; % infection at 5 µM (Plasmodium berghei [3]): 31%
CC(CCCNc1ccnc2cc(Cl)ccc12)NCC12CC3CC(CC(C3)C1)C2 (stereo not drawn)	6.78	7.29	32	6.55	5.79	
CC(CCNCC12CC3CC(CC(C3)C1)C2)Nc1ccnc2ccccc12 (stereo not drawn)	6.87	7.77	136	6.73	5.64	half-life at 1 µM [6]: 60 min; Activity (Plasmodium berghei [11]): inactive; Activity (Mus musculus): Non-toxic; MST (Plasmodium berghei [12]): 15.2 days; IC50 [4]: 1.22 equiv; half-life at 1 µM [10]: 60 min
CC(CNc1ccnc2cc(Cl)ccc12)NCC12CC3CC(CC(C3)C1)C2 (stereo not drawn)	8.05	8.70		8.00		half-life at 1 µM [6]: 13 min; selectivity ratio [13]: 1890; pIC50 (RAW264.7): 5.42; half-life at 1 µM [10]: 10 min
CC(CCCNCC12CC3CC(CC(C3)C1)C2)Nc1ccnc2cc(Cl)ccc12 (stereo not drawn)	7.64	7.68	1160	7.66	4.61	half-life at 1 µM [6]: 49 min; half-life at 1 µM [10]: 57 min
CC(CCNCCC12CC3CC(CC(C3)C1)C2)Nc1c(F)cnc2ccccc12 (stereo not drawn)	6.26	6.81	3	6.40		
C[C@@H]1CC[C@H]2[C@@H](C)C(=O)O[C@@H]3O[C@@]4(C)CC[C@@H]1[C@]32OO4 [ARTEMISININ]	7.89	8.05		8.15		pIC50 (Plasmodium berghei [14]): 4.92
CC(NCCCCNc1ccnc2cc(Cl)ccc12)C12CC3CC(CC(C3)C1)C2 (stereo not drawn)	7.72	8.15	441	7.60	5.51	
CCN(CC)CCCNc1nc2cc(Cl)ccc2cc1F						MST (Plasmodium berghei [1]): 20.2 days; Activity (Mus musculus): Non-toxic
O=C1C(O)=C([C@H]2CC[C@H](c3ccc(Cl)cc3)CC2)C(=O)c2ccccc21 [ATOVAQUONE]						pIC50 (Plasmodium berghei [14]): 7.66
O[C@@H](c1cc(C(F)(F)F)nc2c(C(F)(F)F)cccc12)[C@H]1CCCCN1 [(S,R)-MEFLOQUINE]				8.30		
CC(CCNCC12CC3CC(CC(C3)C1)C2)Nc1nc2cc(Cl)ccc2cc1F (stereo not drawn)						pIC50 (Plasmodium berghei [2]): 6.00; % infection at 5 µM (Plasmodium berghei [3]): 2%
CC(CCCNCCC12CC3CC(CC(C3)C1)C2)Nc1ccnc2ccccc12 (stereo not drawn)	6.54	7.92	133	6.41	5.80	
CC(CCNCCC12CC3CC(CC(C3)C1)C2)Nc1ccnc2ccccc12 (stereo not drawn)	6.99	8.15	227	6.90	5.80	
CC(CCCNCC12CC3CC(CC(C3)C1)C2)Nc1c(F)cnc2cc(Cl)ccc12 (stereo not drawn)	6.47	6.70	18	6.31	5.45	

— ChEMBL document CHEMBL3758104, “Reinvestigating Old Pharmacophores: Are 4-Aminoquinolines and Tetraoxanes Potential Two-Stage Antimalarials?” (J Med Chem, 2016)
